# Experimental data from ChEMBL document CHEMBL5033990, “Novel Aryl-Substituted Pyrimidones as Inhibitors of 3-Mercaptopyruvate Sulfurtransferase with Antiproliferative Efficacy in Colon Cancer” (J Med Chem, 2021).
# Activity calls are given as the source filed them. The rule behind the calls is not given here.
# Test system: CT26
# Experiment: Inhibition of 3-MST in mouse CT26 cells assessed as inhibition of H2S generation at 300 uM incubated for 4 hrs by AzMC probe based fluorescence analysis
# Type: cell-based
# Conditions: not given
# Procedure, shortened: (§1)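 Cells seeded at 60,000/well in 8-well chambers and allowed to adhere overnight. Exposed to 300 μM compound for 4 h, then supernatant replaced with 1 mM AzMC in HBSS plus glucose for 1 h. Fluorescence imaged by microscopy; mean pixel intensity expressed as percent of control.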
row,SMILES,inhibition
1,CC(=O)Nc1ccc(C(=O)CSc2nccc(O)n2)cc1,Active
2,CC(=O)Nc1ccc(C(=O)CSc2nc(C)cc(O)n2)cc1,Active
3,Cc1cc(=O)[nH]c(SCC(=O)c2ccc3c(c2)OCO3)n1,Active
4,O=C(CSc1nccc(=O)[nH]1)c1ccc2ccccc2c1,Active
5,Cc1cc(=O)[nH]c(SCC(=O)c2cccc3ccccc23)n1,Active
6,O=C(CSc1nccc(=O)[nH]1)c1cccc2ccccc12,Active
7,Cc1cc(=O)[nH]c(SCC(=O)c2cc(O)cc(O)c2)n1,Active

# Test system: CT26
# Experiment: Antiproliferative activity against mouse CT26 cells assessed as inhibition of cell proliferation measured after 48 hrs by IncuCyte live-cell imaging assay
# Type: functional, cell-based
# Conditions: CT26, 48 h
row,SMILES,IC50
1,CC(=O)Nc1ccc(C(=O)CSc2nccc(O)n2)cc1,> 1000 µM
2,CC(=O)Nc1ccc(C(=O)CSc2nc(C)cc(O)n2)cc1,> 1000 µM
3,Cc1cc(=O)[nH]c(SCC(=O)c2ccc3c(c2)OCO3)n1,520 µM
4,O=C(CSc1nccc(=O)[nH]1)c1ccc2ccccc2c1,150 µM
5,Cc1cc(=O)[nH]c(SCC(=O)c2cccc3ccccc23)n1,207 µM
6,O=C(CSc1nccc(=O)[nH]1)c1cccc2ccccc12,352 µM
7,Cc1cc(=O)[nH]c(SCC(=O)c2cc(O)cc(O)c2)n1,> 1000 µM

# Test system: CT26
# Experiment: Antiproliferative activity against mouse CT26 cells assessed as inhibition of cell proliferation measured after 24 hrs by MTT assay
# Type: functional, cell-based
# Conditions: CT26, 24 h
row,SMILES,IC50
1,CC(=O)Nc1ccc(C(=O)CSc2nccc(O)n2)cc1,475 µM
2,CC(=O)Nc1ccc(C(=O)CSc2nc(C)cc(O)n2)cc1,> 1000 µM
3,Cc1cc(=O)[nH]c(SCC(=O)c2ccc3c(c2)OCO3)n1,502 µM
4,O=C(CSc1nccc(=O)[nH]1)c1ccc2ccccc2c1,200 µM
5,Cc1cc(=O)[nH]c(SCC(=O)c2cccc3ccccc23)n1,243 µM
6,O=C(CSc1nccc(=O)[nH]1)c1cccc2ccccc12,356 µM
7,Cc1cc(=O)[nH]c(SCC(=O)c2cc(O)cc(O)c2)n1,> 1000 µM

# Biological target: Cystathionine gamma-lyase (Homo sapiens) (UniProt P32929)
# Sequence (P32929 whole entry): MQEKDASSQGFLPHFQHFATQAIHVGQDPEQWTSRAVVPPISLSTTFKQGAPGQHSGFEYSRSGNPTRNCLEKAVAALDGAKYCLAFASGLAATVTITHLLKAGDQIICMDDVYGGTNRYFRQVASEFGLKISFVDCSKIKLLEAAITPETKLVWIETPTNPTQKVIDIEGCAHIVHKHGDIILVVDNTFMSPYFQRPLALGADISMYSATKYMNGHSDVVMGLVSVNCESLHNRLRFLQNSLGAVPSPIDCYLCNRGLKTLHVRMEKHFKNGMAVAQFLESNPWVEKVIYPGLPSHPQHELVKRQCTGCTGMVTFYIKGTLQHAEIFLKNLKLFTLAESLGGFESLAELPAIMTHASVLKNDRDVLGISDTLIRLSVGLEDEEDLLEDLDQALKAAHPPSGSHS
# Experiment: Inhibition of human full length CSE using L-cysteine as substrate at 30 to 300 uM preincubated with enzyme for 1 hr followed by substrate and PLP addition for 2 hrs by AzMC probe based fluorescence analysis
# Conditions: dose 30-300 µM, time 3.0 hrs
# Procedure, shortened: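 Human full-length CSE, 2 μg/well, preincubated 1 h with compound at 30 or 300 μM. Then added 5 μM PLP and 2 mM L-cysteine. AzMC fluorescence read kinetically for 2 h at 37 °C. Substrate background subtracted; percent of control, at least three replicates.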
row,SMILES,inhibition
1,CC(=O)Nc1ccc(C(=O)CSc2nccc(O)n2)cc1,inactive
2,Cc1cc(=O)[nH]c(SCC(=O)c2ccc3ncccc3c2)n1,Active
3,CC(=O)Nc1ccc(C(=O)CSc2nc(C)cc(O)n2)cc1,inactive
4,O=C(CSc1nccc(=O)[nH]1)c1ccc(O)cc1,Active
5,Cc1cc(=O)[nH]c(SCC(=O)c2ccc3c(c2)OCO3)n1,inactive
6,O=C(CSc1nccc(=O)[nH]1)c1ccc2ccccc2c1,inactive
7,O=C(CSc1nccc(=O)[nH]1)c1cccc2ccccc12,inactive
8,Cc1cc(=O)[nH]c(SCC(=O)c2cc(O)cc(O)c2)n1,inactive

# Test system: not listed separately
# Experiment: Inhibition of recombinant human 3-MST expressed in Escherichia coli assessed as inhibition of H2S generation using 3-MP as substrate preincubated with enzyme for 1 hr followed by incubation with substrate for 1 hr by AzMC probe based fluorescence analysis
# Conditions: not given
# Procedure, shortened: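 Same 3-MST/3-MP/AzMC assay, 1 h preincubation then 1 h kinetic read, at 3, 10, 30, 100 and 300 μM (final DMSO 0.3%). Run for compounds inhibiting at least 60% at 100 μM. Three experiments in triplicate. IC50 from nonlinear fit of data taken between min 20 and 40 of the 60 min read.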
row,SMILES,IC50
1,O=C(CSc1nccc(=O)[nH]1)c1ccc(O)c(O)c1,18.9 µM
2,Cc1cc(=O)[nH]c(SCC(=O)c2ccc(O)c3ccccc23)n1,3.3 µM
3,Cc1cc(=O)[nH]c(SCC(=O)c2ccc3ccccc3c2)n1,22.6 µM
4,CC(=O)Nc1ccc(C(=O)CSc2nccc(O)n2)cc1,14.4 µM
5,O=C(CSc1nccc(=O)[nH]1)c1ccc(F)c2ccccc12,31.8 µM
6,Cc1cc(=O)[nH]c(SCC(=O)c2ccc3ncccc3c2)n1,16.1 µM
7,Cc1cc(=O)[nH]c(SCC(=O)c2ccc(O)c(I)c2)n1,16.9 µM
8,CC(=O)Nc1ccc(C(=O)CSc2nc(C)cc(O)n2)cc1,9.9 µM
9,O=C(CSc1nccc(=O)[nH]1)c1ccc(O)cc1,12.9 µM
10,Cc1cc(=O)[nH]c(SCC(=O)c2ccc3c(c2)OCO3)n1,19.5 µM
11,O=C(CSc1nccc(=O)[nH]1)c1ccc2ccccc2c1,28.2 µM
12,Cc1cc(=O)[nH]c(SCC(=O)c2cccc3ccccc23)n1,15.6 µM
13,O=C(CSc1nccc(=O)[nH]1)c1cccc2ccccc12,7.3 µM
14,Cc1cc(=O)[nH]c(SCC(=O)c2cc(O)cc(O)c2)n1,23.6 µM

# Species: Homo sapiens
# Experiment: Inhibition of recombinant human 3-MST expressed in Escherichia coli assessed as inhibition of H2S generation using 3-MP as substrate at 100 uM preincubated with enzyme for 1 hr followed by incubation with substrate for 1 hr by AzMC probe based fluorescence analysis
# Conditions: time 2.0 hrs
# Procedure, shortened: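 Human recombinant 3-MST, 3 μg/well, in 50 mM Tris-HCl pH 8 preincubated 1 h at 37 °C with compound at 100 μM (from 100 mM DMSO stock). Then 2 mM 3-MP (no extra sulfur acceptor) and 10 μM AzMC added. Fluorescence read kinetically 1 h at 37 °C, ex 365/em 450 nm. Percent inhibition, mean of three replicates.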
row,SMILES,inhibition
1,Cc1cc(=O)[nH]c(SCC(=O)c2cccc3ccccc23)n1,68%

# Test system: Mus musculus
# Experiment: Antitumor activity against mouse MC38 cells xenografed in C57BL/6 mouse assessed as euthanasia rate at 20 mg/kg, ip administered daily for 2 weeks and measured on day 32 (reference value: 75%)
# Type: functional, MC-38
# Conditions: time 32 day
row,SMILES,Activity
1,Cc1cc(=O)[nH]c(SCC(=O)c2cccc3ccccc23)n1,67%
2,O=C(CSc1nccc(=O)[nH]1)c1cccc2ccccc12,33%

# Test system: MC38
# Experiment: Inhibition of 3-MST in mouse MC38 cells assessed as inhibition of H2S generation at 300 uM incubated for 4 hrs by AzMC probe based fluorescence analysis
# Type: cell-based
# Conditions: not given
# Procedure, shortened: as §1
row,SMILES,inhibition
1,CC(=O)Nc1ccc(C(=O)CSc2nccc(O)n2)cc1,Active
2,CC(=O)Nc1ccc(C(=O)CSc2nc(C)cc(O)n2)cc1,Active
3,Cc1cc(=O)[nH]c(SCC(=O)c2ccc3c(c2)OCO3)n1,Active
4,O=C(CSc1nccc(=O)[nH]1)c1ccc2ccccc2c1,Active
5,Cc1cc(=O)[nH]c(SCC(=O)c2cccc3ccccc23)n1,Active
6,O=C(CSc1nccc(=O)[nH]1)c1cccc2ccccc12,Active
7,Cc1cc(=O)[nH]c(SCC(=O)c2cc(O)cc(O)c2)n1,Active

# Biological target: T1, Cystathionine beta-synthase (Homo sapiens) (UniProt P35520)
# T1 sequence (whole entry): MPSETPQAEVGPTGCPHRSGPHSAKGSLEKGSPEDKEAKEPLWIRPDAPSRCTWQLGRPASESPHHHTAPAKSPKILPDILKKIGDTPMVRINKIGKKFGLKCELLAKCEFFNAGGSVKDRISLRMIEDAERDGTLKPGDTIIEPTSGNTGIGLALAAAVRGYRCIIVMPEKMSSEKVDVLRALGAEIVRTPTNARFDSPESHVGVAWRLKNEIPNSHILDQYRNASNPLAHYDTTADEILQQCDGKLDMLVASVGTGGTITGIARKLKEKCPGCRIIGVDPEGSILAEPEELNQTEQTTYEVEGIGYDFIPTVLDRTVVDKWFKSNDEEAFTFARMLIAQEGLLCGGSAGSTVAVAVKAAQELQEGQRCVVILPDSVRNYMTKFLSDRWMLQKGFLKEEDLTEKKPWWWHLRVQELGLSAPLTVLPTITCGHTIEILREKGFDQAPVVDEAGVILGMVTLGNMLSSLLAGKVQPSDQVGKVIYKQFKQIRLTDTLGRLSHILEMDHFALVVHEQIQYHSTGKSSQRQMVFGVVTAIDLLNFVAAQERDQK
# Experiment: Inhibition of human full length CBS using L-cysteine and L-homocysteine as substrate at 30 to 300 uM preincubated with enzyme for 1 hr followed by substrate, PLP and SAM addition for 2 hrs by AzMC probe based fluorescence analysis
# Conditions: dose 30-300 µM, time 3.0 hrs
# Procedure, shortened: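 Human full-length CBS, 0.5 μg/well, preincubated 1 h with compound at 30 or 300 μM. Then added 5 μM PLP, 2 mM L-cysteine, 2 mM L-homocysteine and 500 μM SAM. AzMC fluorescence read kinetically for 2 h at 37 °C. Substrate background subtracted; percent of control, at least three replicates.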
row,SMILES,inhibition
1,CC(=O)Nc1ccc(C(=O)CSc2nccc(O)n2)cc1,inactive
2,CC(=O)Nc1ccc(C(=O)CSc2nc(C)cc(O)n2)cc1,inactive
3,Cc1cc(=O)[nH]c(SCC(=O)c2ccc3c(c2)OCO3)n1,inactive
4,O=C(CSc1nccc(=O)[nH]1)c1ccc2ccccc2c1,inactive
5,O=C(CSc1nccc(=O)[nH]1)c1cccc2ccccc12,inactive
6,Cc1cc(=O)[nH]c(SCC(=O)c2cc(O)cc(O)c2)n1,inactive

# Test system: MC-38
# Experiment: Antiproliferative activity against mouse MC38 cells assessed as inhibition of cell proliferation measured after 24 hrs by MTT assay
# Type: functional, cell-based
# Conditions: MC-38, 24 h
row,SMILES,IC50
1,CC(=O)Nc1ccc(C(=O)CSc2nccc(O)n2)cc1,> 1000 µM
2,CC(=O)Nc1ccc(C(=O)CSc2nc(C)cc(O)n2)cc1,> 1000 µM
3,Cc1cc(=O)[nH]c(SCC(=O)c2ccc3c(c2)OCO3)n1,367 µM
4,O=C(CSc1nccc(=O)[nH]1)c1ccc2ccccc2c1,340 µM
5,Cc1cc(=O)[nH]c(SCC(=O)c2cccc3ccccc23)n1,221 µM
6,O=C(CSc1nccc(=O)[nH]1)c1cccc2ccccc12,366 µM
7,Cc1cc(=O)[nH]c(SCC(=O)c2cc(O)cc(O)c2)n1,> 1000 µM

# Test system: MC-38
# Experiment: Antiproliferative activity against mouse MC38 cells assessed as inhibition of cell proliferation measured after 48 hrs by IncuCyte live-cell imaging assay
# Type: functional, cell-based
# Conditions: MC-38, 48 h
row,SMILES,IC50
1,CC(=O)Nc1ccc(C(=O)CSc2nccc(O)n2)cc1,> 1000 µM
2,CC(=O)Nc1ccc(C(=O)CSc2nc(C)cc(O)n2)cc1,> 1000 µM
3,Cc1cc(=O)[nH]c(SCC(=O)c2ccc3c(c2)OCO3)n1,777 µM
4,O=C(CSc1nccc(=O)[nH]1)c1ccc2ccccc2c1,152 µM
5,Cc1cc(=O)[nH]c(SCC(=O)c2cccc3ccccc23)n1,101 µM
6,O=C(CSc1nccc(=O)[nH]1)c1cccc2ccccc12,191 µM
7,Cc1cc(=O)[nH]c(SCC(=O)c2cc(O)cc(O)c2)n1,> 1000 µM

# Test system: MC-38
# Experiment: Antiproliferative activity against mouse MC38 cells assessed as inhibition of cell proliferation upto 300 uM measured after 24 hrs by MTT assay
# Type: functional, cell-based
# Conditions: dose microM <=300, time 24.0 hrs
# Procedure, shortened: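 CT26 or MC38 cells in high-glucose DMEM with 10% FBS and penicillin/streptomycin, 37 °C, 5% CO2. Seeded at 10,000 cells/well and treated after 1 h adherence at 3, 10, 30, 100 and 300 μM (final DMSO 0.5%). After 24 h, medium replaced by 2 mg/mL MTT in PBS for 3 h. Formazan dissolved in DMSO, absorbance read at 590 nm minus 690 nm. Expressed as percent of control; three experiments in triplicate.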
row,SMILES,Activity
1,CC(=O)Nc1ccc(C(=O)CSc2nccc(O)n2)cc1,inactive
2,CC(=O)Nc1ccc(C(=O)CSc2nc(C)cc(O)n2)cc1,inactive
3,Cc1cc(=O)[nH]c(SCC(=O)c2ccc3c(c2)OCO3)n1,inactive
4,Cc1cc(=O)[nH]c(SCC(=O)c2cc(O)cc(O)c2)n1,inactive

# Test system: MC-38
# Experiment: Antitumor activity against mouse MC38 cells xenografed in C57BL/6 mouse assessed as reduction in tumor growth at 20 mg/kg, ip administered daily for 2 weeks by caliper analysis
# Type: functional, organism-based
# Conditions: not given
row,SMILES,Activity
1,Cc1cc(=O)[nH]c(SCC(=O)c2cccc3ccccc23)n1,inactive
2,O=C(CSc1nccc(=O)[nH]1)c1cccc2ccccc12,Active

# Test system: not listed separately
# Experiment: Inhibition of GYY4137-induced H2S release assessed as H2S-induced fluorescence signal at 300 uM measured after 2 hrs by AzMC probe based fluorescence analysis
# Type: functional
# Design: scale not given: the % may be the effect or the level left
# Conditions: not given
# Procedure, shortened: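 H2S scavenging/interference check in 50 mM Tris-HCl pH 8: compound at 300 μM with 100 μM AzMC and 5 mM GYY4137 as nonenzymatic H2S donor. Fluorescence read kinetically for 2 h at 37 °C (ex 365/em 450 nm). Signal loss above 20% flagged as potential scavenger/interferer.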
row,SMILES,Activity
1,O=C(CSc1nccc(=O)[nH]1)c1ccc(O)c(O)c1,< 80%
2,Cc1cc(=O)[nH]c(SCC(=O)c2ccc(O)c3ccccc23)n1,< 80%
3,Cc1cc(=O)[nH]c(SCC(=O)c2ccc(O)c(I)c2)n1,< 80%
